These results are taken from paper PMC12222516 (Scientific Reports, 2025).

Some results are limits rather than exact numbers.

By CC50 is commonly meant the concentration at which the toxic effect on the cells reaches its halfway point. By Ki is commonly meant a measure of affinity in units of concentration, obtained from inhibition or displacement.

One series in a line: MTT cytotoxicity assay. In kind it is cell-based, human. The following applies: human, normal human dermal fibroblast (HDF) cells. The method in brief: (§1)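 Human dermal fibroblasts grown in DMEM with 10% FBS, penicillin 100 units/mL, streptomycin 100 µg/mL and amphotericin B 0.25 µg/mL. Seeded at 2 × 10³ cells/well and left to adhere overnight at 37 °C, 5% CO2. Exposed to varying doses for 24 h, with 0.5% DMSO as untreated control. MTT at 1 mg/mL for 4 h at 37 °C. Formazan dissolved in DMSO and read at 570 nm. Viability expressed as % of control.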
For orientation: Tetrazolium assays rely on reduction of a dye to a coloured formazan, in cell work by metabolically active cells.

In series [1] the test system is normal human dermal fibroblast (HDF) cells. In words: MTT cytotoxicity assay. The following applies: HDF cells, MTT. In kind it is cell-based. An outline of the steps: as §1
In series [2] the target is α-glucosidase from Saccharomyces cerevisiae (Saccharomyces cerevisiae, UniProt P53341). The series is described as follows: Enzyme kinetic study. Format: biochemical. An outline of the steps:
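Yeast (S. cerevisiae) α-glucosidase, EC 3.2.1.20, kept at 0.02 U/mL. Run with and without test compound at several concentrations, across a range of p-NPG substrate concentrations. Inhibition type assigned from the Lineweaver–Burk plot. Ki taken from a secondary plot of slope against inhibitor concentration.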

Chain of α-glucosidase from Saccharomyces cerevisiae (P53341 whole entry): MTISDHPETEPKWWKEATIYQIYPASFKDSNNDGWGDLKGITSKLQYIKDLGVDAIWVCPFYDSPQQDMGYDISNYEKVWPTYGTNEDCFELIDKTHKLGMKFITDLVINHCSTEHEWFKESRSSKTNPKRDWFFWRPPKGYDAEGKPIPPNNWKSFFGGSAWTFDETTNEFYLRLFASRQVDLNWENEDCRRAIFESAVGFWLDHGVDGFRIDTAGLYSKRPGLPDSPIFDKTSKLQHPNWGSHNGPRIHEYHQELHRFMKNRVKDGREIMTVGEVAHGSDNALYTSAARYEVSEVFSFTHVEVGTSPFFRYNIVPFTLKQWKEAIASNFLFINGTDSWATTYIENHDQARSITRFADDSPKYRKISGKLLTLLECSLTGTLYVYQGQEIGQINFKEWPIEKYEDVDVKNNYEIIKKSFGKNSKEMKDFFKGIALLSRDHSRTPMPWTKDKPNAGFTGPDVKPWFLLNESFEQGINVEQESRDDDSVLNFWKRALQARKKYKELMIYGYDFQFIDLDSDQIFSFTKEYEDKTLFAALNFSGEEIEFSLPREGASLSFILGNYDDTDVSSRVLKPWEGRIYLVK

With `C[C@H]1CN(C(=O)Nc2ccc(C(F)(F)F)cc2)CCN1c1ccnc(Nc2ccc(Cl)c(O)c2)n1` [Compound 21c, (S)-4-(2-((4-chloro-3-hydroxyphenyl)amino)pyrimidin-4-yl)-3-methyl-N-(4-(trifluoromethyl)phenyl)piperazine-1-carboxamide], in “MTT cytotoxicity assay”, the CC50 at 24 h was determined as 23.1 µM. The “cytotoxic effect on normal cells at given IC50 value” in series [1] is “no cytotoxic effect”. Also, in series [2], the Ki was determined as 0.74 µM. Further, the mode of inhibition result in series [2] (Lineweaver–Burk plots) is “competitive inhibitor”.
On to `C[C@H]1CN(C(=O)Nc2ccc(C(F)(F)F)cc2)CCN1c1ccnc(Nc2ccc(Cl)c(OCc3ccccc3)c2)n1` [Compound 22c, (S)-4-(2-((3-(benzyloxy)-4-chlorophenyl)amino)pyrimidin-4-yl)-3-methyl-N-(4-(trifluoromethyl)phenyl)piperazine-1-carboxamide], for which, in the series “MTT cytotoxicity assay”, the CC50 at 24 h was greater than 200 µM.
In turn, `C[C@H]1CN(C(=O)Nc2ccc(C(F)(F)F)cc2)CCN1c1ccnc(Nc2ccc(Cl)cc2)n1` [Compound 7c, (S)-4-(2-((4-chlorophenyl)amino)pyrimidin-4-yl)-3-methyl-N-(4-(trifluoromethyl)phenyl)piperazine-1-carboxamide] gave a CC50 at 24 h in “MTT cytotoxicity assay” of 42.3 µM. That is a double-digit micromolar value.
Still for that read-out and setting: the value for `C[C@H]1CN(C(=O)Nc2ccc(C(F)(F)F)cc2)CCN1c1ccnc(Nc2cccc([N+](=O)[O-])c2)n1` [Compound 17c, (S)-3-methyl-4-(2-((3-nitrophenyl)amino)pyrimidin-4-yl)-N-(4-(trifluoromethyl)phenyl)piperazine-1-carboxamide] was 15.2 µM.
